Columns and labels:
Type in all cases: functional
COLO 205 [1] = test: Cytotoxicity against human COLO205 cells at 10^-4 M after 48 hrs by SRB assay; conditions: COLO 205, 48 h, read-out: GI
In short: (§1)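 Run by NCI on its 60-line human tumor cell panel, after a three-cell-line prescreen. Cells were exposed to drug for 48 h over a 5-log range: 100, 10, 1, 0.1 and 0.01 micromolar. Growth was estimated by sulforhodamine B (SRB) protein staining. Percent growth inhibition (I%) was recorded at each concentration relative to untreated control cells.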

HL-60(TB) = test: Cytotoxicity against human HL-60(TB) cells at 10^-5 M after 48 hrs by SRB assay; conditions: HL-60, 48 h, read-out: GI
In short: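 NCI 60-human-tumour-cell-line screen run over a 5-log dose range (100, 10, 1, 0.1 and 0.01 µM). Cells were exposed to drug for 48 h. Growth was estimated by sulforhodamine B protein staining. Values are percent growth inhibition at each concentration, relative to untreated control cells.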

SF-539 = test: Cytotoxicity against human SF539 cells at 10^-5 M after 48 hrs by SRB assay; conditions: SF-539, 48 h, read-out: GI
In short: (§2)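 Second-stage screen in the 60-cell-line human tumor panel at NCI, over a 5-log range (100, 10, 1, 0.1, 0.01 micromolar). Cells were exposed to drug for 48 h and growth was estimated with a sulforhodamine B protein stain. The value is percent growth inhibition at each concentration.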

M14 = test: Cytotoxicity against human M14 cells at 10^-5 M after 48 hrs by SRB assay; conditions: M14, 48 h, read-out: GI
In short: (§3)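 Run in the NCI 60-cell-line screen after a three-line prescreen. Cells got a 48 h drug exposure; viability/growth was estimated with the sulforhodamine B protein assay. Growth inhibition (I%) was recorded at 100, 10, 1, 0.1 and 0.01 micromolar. Percent growth is relative to untreated control cells, and negative values indicate cell kill.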

NCI/ADR-RES = test: Cytotoxicity against human NCI/ADR-RES cells at 10^-6 M after 48 hrs by SRB assay; conditions: read-out: GI; in short: as §3
MOLT-4 = test: Cytotoxicity against human MOLT4 cells at 10^-5 M after 48 hrs by SRB assay; conditions: MOLT-4, 48 h, read-out: GI; in short: as §3
[2] = Cytotoxicity against human EKVX cells at 10^-6 M after 48 hrs by SRB assay; conditions: read-out: GI; in short: as §1
786-0 [3] = test: Cytotoxicity against human 786-0 cells at 10^-6 M after 48 hrs by SRB assay; conditions: 786-0, 48 h, read-out: GI; in short: as §1
U-251 = test: Cytotoxicity against human U251 cells at 10^-5 M after 48 hrs by SRB assay; conditions: U-251, 48 h, read-out: GI
NCI-H460 [4] = test: Cytotoxicity against human NCI-H460 cells at 10^-6 M after 48 hrs by SRB assay; conditions: NCI-H460, 48 h, read-out: GI; in short: as §3
786-0 [5] = test: Cytotoxicity against human 786-0 cells at 10^-5 M after 48 hrs by SRB assay; conditions: 786-0, 48 h, read-out: GI; in short: as §1
SK-MEL-28 = test: Cytotoxicity against human SK-MEL-28 cells at 10^-6 M after 48 hrs by SRB assay; conditions: SK-MEL-28, 48 h, read-out: GI; in short: as §2
SK-MEL-5 [6] = test: Cytotoxicity against human SK-MEL-5 cells at 10^-5 M after 48 hrs by SRB assay; conditions: SK-MEL-5, 48 h, read-out: GI; in short: as §2
NCI-H322M = test: Cytotoxicity against human NCI-H322M cells at 10^-5 M after 48 hrs by SRB assay; conditions: read-out: GI; in short: as §3
OVCAR-3 = test: Cytotoxicity against human OVCAR3 cells at 10^-5 M after 48 hrs by SRB assay; conditions: OVCAR-3, 48 h, read-out: GI; in short: as §3
HOP-92 = test: Cytotoxicity against human HOP92 cells at 10^-6 M after 48 hrs by SRB assay; conditions: HOP-92, 48 h, read-out: GI; in short: as §1
HCT-15 = test: Cytotoxicity against human HCT15 cells at 10^-5 M after 48 hrs by SRB assay; conditions: HCT-15, 48 h, read-out: GI; in short: as §1
COLO 205 [7] = test: Cytotoxicity against human COLO205 cells at 10^-6 M after 48 hrs by SRB assay; conditions: COLO 205, 48 h, read-out: GI; in short: as §1
RXF 393 = test: Cytotoxicity against human RXF393 cells at 10^-6 M after 48 hrs by SRB assay; conditions: RXF 393, 48 h, read-out: GI; in short: as §2
[8] = Cytotoxicity against human OVCAR5 cells at 10^-6 M after 48 hrs by SRB assay; conditions: OVCAR-5, 48 h, read-out: GI; in short: as §2
SK-OV-3 = test: Cytotoxicity against human SKOV3 cells at 10^-5 M after 48 hrs by SRB assay; conditions: SK-OV-3, 48 h, read-out: GI; in short: as §2
BT-549 = test: Cytotoxicity against human BT549 cells at 10^-5 M after 48 hrs by SRB assay; conditions: BT-549, 48 h, read-out: GI; in short: as §1
[9] = Cytotoxicity against human Hs578T cells at 10^-6 M after 48 hrs by SRB assay; conditions: Hs-578T, read-out: GI; in short: as §1
NCI-H460 [10] = test: Cytotoxicity against human NCI-H460 cells at 10^-5 M after 48 hrs by SRB assay; conditions: NCI-H460, 48 h, read-out: GI; in short: as §3
SK-MEL-5 [11] = test: Cytotoxicity against human SK-MEL-5 cells at 10^-6 M after 48 hrs by SRB assay; conditions: SK-MEL-5, 48 h, read-out: GI; in short: as §2
A549 [12] = test: Cytotoxicity against human A549 cells at 10^-5 M after 48 hrs by SRB assay; conditions: A549, 48 h, read-out: GI; in short: as §1
SF-295 = test: Cytotoxicity against human SF295 cells at 10^-6 M after 48 hrs by SRB assay; conditions: SF-295, 48 h, read-out: GI; in short: as §2
SNB-75 [13] = test: Cytotoxicity against human SNB75 cells at 10^-6 M after 48 hrs by SRB assay; conditions: SNB-75, 48 h, read-out: GI
HOP-62 = test: Cytotoxicity against human HOP62 cells at 10^-6 M after 48 hrs by SRB assay; conditions: HOP-62, 48 h, read-out: GI; in short: as §1
KM12 = test: Cytotoxicity against human KM12 cells at 10^-6 M after 48 hrs by SRB assay; conditions: KM12, 48 h, read-out: GI; in short: as §3
[14] = Cytotoxicity against human OVCAR4 cells at 10^-5 M after 48 hrs by SRB assay; conditions: OVCAR-4, 48 h, read-out: GI; in short: as §2
MCF7 = test: Cytotoxicity against human MCF7 cells at 10^-5 M after 48 hrs by SRB assay; conditions: MCF7, 48 h, read-out: GI; in short: as §3
A549 [15] = test: Cytotoxicity against human A549 cells at 10^-6 M after 48 hrs by SRB assay; conditions: A549, 48 h, read-out: GI; in short: as §1
SNB-75 [16] = test: Cytotoxicity against human SNB75 cells at 10^-5 M after 48 hrs by SRB assay; conditions: SNB-75, 48 h, read-out: GI
PC-3 = test: Cytotoxicity against human PC3 cells at 10^-5 M after 48 hrs by SRB assay; conditions: PC-3, 48 h, read-out: GI; in short: as §2
UACC-62 = test: Cytotoxicity against human UACC62 cells at 10^-6 M after 48 hrs by SRB assay; conditions: UACC-62, 48 h, read-out: GI

SMILES | inhibition of growth at 100 µM (COLO 205 [1]) [%] | inhibition of growth at 10 µM (HL-60(TB)) [%] | inhibition of growth at 10 µM (SF-539) [%] | inhibition of growth at 10 µM (M14) [%] | inhibition of growth at 1 µM (NCI/ADR-RES) [%] | inhibition of growth at 10 µM (MOLT-4) [%] | inhibition of growth at 1 µM [2] [%] | inhibition of growth at 1 µM (786-0 [3]) [%] | inhibition of growth at 10 µM (U-251) [%] | inhibition of growth at 1 µM (NCI-H460 [4]) [%] | inhibition of growth at 10 µM (786-0 [5]) [%] | inhibition of growth at 1 µM (SK-MEL-28) [%] | inhibition of growth at 10 µM (SK-MEL-5 [6]) [%] | inhibition of growth at 10 µM (NCI-H322M) [%] | inhibition of growth at 10 µM (OVCAR-3) [%] | inhibition of growth at 1 µM (HOP-92) [%] | inhibition of growth at 10 µM (HCT-15) [%] | inhibition of growth at 1 µM (COLO 205 [7]) [%] | inhibition of growth at 1 µM (RXF 393) [%] | inhibition of growth at 1 µM [8] [%] | other results
C#CCN(Cc1nc2cc(C(F)(F)F)ccc2nc1-c1ccccc1)c1ccc(OC(F)(F)F)cc1 | 73 | – | – | – | – | – | – | – | – | – | – | – | – | – | – | – | – | – | – | – | –
C#CCN(Cc1nc2cc(C(F)(F)F)ccc2nc1-c1ccccc1)c1ccc(F)cc1 | 126 | – | – | – | – | – | – | – | – | – | – | – | – | – | – | – | – | – | – | – | –
C#CCN(Cc1nc2cc(C(F)(F)F)ccc2nc1-c1ccccc1)c1ccc(F)c(F)c1 | 75 | – | – | – | – | – | – | – | – | – | – | – | – | – | – | – | – | – | – | – | –
C#CCN(Cc1nc2cc(C(F)(F)F)ccc2nc1-c1ccccc1)c1ccc(C)cc1 | 177 | 85 | 49 | 95 | 109 | 88 | < 40 | < 40 | 85 | 62 | 70 | < 40 | 99 | 62 | 125 | < 40 | 110 | 108 | < 40 | < 40 | inhibition of growth at 10 µM (SK-OV-3): 112%; inhibition of growth at 10 µM (BT-549): < 40%; inhibition of growth at 1 µM [9]: < 40%; inhibition of growth at 10 µM (NCI-H460 [10]): 75%; inhibition of growth at 1 µM (SK-MEL-5 [11]): < 40%; inhibition of growth at 10 µM (A549 [12]): 55%; inhibition of growth at 1 µM (SF-295): 56%; inhibition of growth at 1 µM (SNB-75 [13]): < 40%; inhibition of growth at 1 µM (HOP-62): 56%; inhibition of growth at 1 µM (KM12): < 40%; inhibition of growth at 10 µM [14]: 63%; inhibition of growth at 10 µM (MCF7): 70%; inhibition of growth at 1 µM (A549 [15]): 45%; inhibition of growth at 10 µM (SNB-75 [16]): 118%; inhibition of growth at 10 µM (PC-3): < 40%; inhibition of growth at 1 µM (UACC-62): < 40%
CCN(Cc1nc2cc(C(F)(F)F)ccc2nc1-c1ccccc1)c1ccc(OC)c(OC)c1 | 92 | 83 | 18 | 17 | < 40 | 44 | < 40 | < 40 | 62 | < 40 | 15 | < 40 | 17 | < 40 | 31 | < 40 | 17 | < 40 | 57 | < 40 | inhibition of growth at 10 µM (SK-OV-3): < 40%; inhibition of growth at 10 µM (BT-549): 33%; inhibition of growth at 1 µM [9]: < 40%; inhibition of growth at 10 µM (NCI-H460 [10]): 25%; inhibition of growth at 1 µM (SK-MEL-5 [11]): < 40%; inhibition of growth at 10 µM (A549 [12]): 79%; inhibition of growth at 1 µM (SF-295): < 40%; inhibition of growth at 1 µM (SNB-75 [13]): < 40%; inhibition of growth at 1 µM (HOP-62): < 40%; inhibition of growth at 1 µM (KM12): < 40%; inhibition of growth at 10 µM [14]: < 40%; inhibition of growth at 10 µM (MCF7): 25%; inhibition of growth at 1 µM (A549 [15]): 56%; inhibition of growth at 10 µM (SNB-75 [16]): < 40%; inhibition of growth at 10 µM (PC-3): 56%; inhibition of growth at 1 µM (UACC-62): < 40%
